According to ChEMBL document CHEMBL1143388 (Bioorg Med Chem, 2009):

What follows are compounds tested against T1, Kappa-type opioid receptor (Homo sapiens, UniProt P41145) (assay: Displacement of [3H]diprenorphine from human KOPR expressed in CHO cells).
Assay type: cell-based

T1 sequence (P41145 whole entry): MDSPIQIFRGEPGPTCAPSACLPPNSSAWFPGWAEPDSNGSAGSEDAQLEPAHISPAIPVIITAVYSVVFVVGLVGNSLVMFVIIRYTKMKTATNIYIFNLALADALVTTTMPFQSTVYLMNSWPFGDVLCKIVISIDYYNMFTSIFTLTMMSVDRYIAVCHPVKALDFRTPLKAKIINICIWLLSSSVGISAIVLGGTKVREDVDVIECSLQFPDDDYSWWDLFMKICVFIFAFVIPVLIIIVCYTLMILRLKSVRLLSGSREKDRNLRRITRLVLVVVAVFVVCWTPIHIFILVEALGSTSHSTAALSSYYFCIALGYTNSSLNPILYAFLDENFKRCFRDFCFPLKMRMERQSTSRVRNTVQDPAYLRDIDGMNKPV

Row | SMILES | Ki [nM]
1 | COC(=O)[C@@H]1C[C@H](OC(C)=O)C(=O)[C@H]2[C@@]1(C)CC[C@H]1C(=O)O[C@H](C(=O)O)C[C@]21C | 55

The compounds below were run against T1, Kappa-type opioid receptor (assay: Agonist activity at human KOPR expressed in CHO cells assessed as enhancement of [35S]GTPgammaS binding).
Assay type: functional, cell-based

Row | SMILES | EC50 [nM]
2 | COC(=O)[C@@H]1C[C@H](OC(C)=O)C(=O)[C@H]2[C@@]1(C)CC[C@H]1C(=O)O[C@H](C(=O)O)C[C@]21C | 167

These compounds were tested against T1, Kappa-type opioid receptor (assay: Agonist activity at human KOPR expressed in CHO cells assessed as enhancement of [35S]GTPgammaS binding at 10 uM relative to U50488).
Assay type: functional, cell-based

Row | SMILES | Emax [%]
3 | COC(=O)[C@@H]1C[C@H](OC(C)=O)C(=O)[C@H]2[C@@]1(C)CC[C@H]1C(=O)O[C@H](C(=O)O)C[C@]21C | 99
4 | COC(=O)[C@@H]1C[C@]2(C)[C@H]3C(=O)[C@@H](OC(C)=O)C[C@@H](C(=O)OC)[C@]3(C)CC[C@H]2C(=O)O1 | 99
5 | COC(=O)[C@@H]1C[C@H](OC(C)=O)C(=O)[C@H]2[C@@]1(C)CC[C@H]1C(=O)O[C@H](C(=O)c3cccs3)C[C@]21C | 103
6 | COC[C@@H]1C[C@]2(C)[C@H]3C(=O)[C@@H](OC(C)=O)C[C@@H](C(=O)OC)[C@]3(C)CC[C@H]2C(=O)O1 | 98
7 | COC(=O)[C@@H]1C[C@H](OC(C)=O)C(=O)[C@H]2[C@@]1(C)CC[C@H]1C(=O)O[C@H](C(=O)c3cnccn3)C[C@]21C | 103
8 | COC(=O)[C@@H]1C[C@H](OC(C)=O)C(=O)[C@H]2[C@@]1(C)CC[C@H]1C(=O)O[C@H]([C@H](O)c3ccco3)C[C@]21C | 111
9 | CCOC(=O)[C@@H]1C[C@]2(C)[C@H]3C(=O)[C@@H](OC(C)=O)C[C@@H](C(=O)OC)[C@]3(C)CC[C@H]2C(=O)O1 | 94
10 | C=Cc1occc1[C@@H]1C[C@]2(C)[C@H]3C(=O)[C@@H](OC(C)=O)C[C@@H](C(=O)OC)[C@]3(C)CC[C@H]2C(=O)O1 | 120
11 | COC(=O)[C@@H]1C[C@H](OC(C)=O)C(=O)[C@H]2[C@@]1(C)CC[C@H]1C(=O)O[C@H](C(=O)OC(C)C)C[C@]21C | 94
12 | COC(=O)[C@@H]1C[C@H](OC(C)=O)C(=O)[C@H]2[C@@]1(C)CC[C@H]1C(=O)O[C@H](COC(C)=O)C[C@]21C | 113

What follows are compounds tested against Mu-type opioid receptor (Rattus norvegicus, UniProt P33535) (assay: Binding affinity to rat MOPR expressed in CHO cells).
Assay type: cell-based
Method in brief: (§1)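 Competitive displacement of [3H]diprenorphine from membranes of CHO cells stably transfected with rat MOPR or mouse DOPR. Buffer: 50 mM Tris-HCl, pH 7.4, with 1 mM EGTA. Ki values were derived from inhibition curves. Each value is the mean of at least three independent experiments run in duplicate.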

Sequence of Mu-type opioid receptor (P33535 whole entry): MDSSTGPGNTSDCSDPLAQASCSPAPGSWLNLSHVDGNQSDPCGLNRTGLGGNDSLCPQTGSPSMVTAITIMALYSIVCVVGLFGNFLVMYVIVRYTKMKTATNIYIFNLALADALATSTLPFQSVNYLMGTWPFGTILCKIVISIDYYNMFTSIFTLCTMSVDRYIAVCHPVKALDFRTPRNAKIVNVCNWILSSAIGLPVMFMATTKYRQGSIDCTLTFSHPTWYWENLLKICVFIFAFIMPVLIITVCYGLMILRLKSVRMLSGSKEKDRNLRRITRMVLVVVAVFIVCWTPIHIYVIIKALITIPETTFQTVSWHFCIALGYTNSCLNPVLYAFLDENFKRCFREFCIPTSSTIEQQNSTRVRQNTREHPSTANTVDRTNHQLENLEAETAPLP

Row | SMILES | Ki [nM]
13 | COC(=O)[C@@H]1C[C@H](OC(C)=O)C(=O)[C@H]2[C@@]1(C)CC[C@H]1C(=O)O[C@H](C(=O)O)C[C@]21C | > 1000
14 | COC(=O)[C@@H]1C[C@]2(C)[C@H]3C(=O)[C@@H](OC(C)=O)C[C@@H](C(=O)OC)[C@]3(C)CC[C@H]2C(=O)O1 | > 1000
15 | COC(=O)[C@@H]1C[C@H](OC(C)=O)C(=O)[C@H]2[C@@]1(C)CC[C@H]1C(=O)O[C@H](C(=O)c3cccs3)C[C@]21C | > 1000
16 | CCOC[C@@H]1C[C@]2(C)[C@H]3C(=O)[C@@H](OC(C)=O)C[C@@H](C(=O)OC)[C@]3(C)CC[C@H]2C(=O)O1 | > 1000
17 | COC[C@@H]1C[C@]2(C)[C@H]3C(=O)[C@@H](OC(C)=O)C[C@@H](C(=O)OC)[C@]3(C)CC[C@H]2C(=O)O1 | > 1000
18 | COC(=O)[C@@H]1C[C@H](OC(C)=O)C(=O)[C@H]2[C@@]1(C)CC[C@H]1C(=O)O[C@H](C(=O)c3cnccn3)C[C@]21C | > 1000
19 | COC(=O)[C@@H]1C[C@H](OC(C)=O)C(=O)[C@H]2[C@@]1(C)CC[C@H]1C(=O)O[C@H]([C@H](O)c3ccco3)C[C@]21C | > 1000
20 | CCOC(=O)[C@@H]1C[C@]2(C)[C@H]3C(=O)[C@@H](OC(C)=O)C[C@@H](C(=O)OC)[C@]3(C)CC[C@H]2C(=O)O1 | > 1000
21 | C=Cc1occc1[C@@H]1C[C@]2(C)[C@H]3C(=O)[C@@H](OC(C)=O)C[C@@H](C(=O)OC)[C@]3(C)CC[C@H]2C(=O)O1 | > 1000
22 | COC(=O)[C@@H]1C[C@H](OC(C)=O)C(=O)[C@H]2[C@@]1(C)CC[C@H]1C(=O)O[C@H](C(=O)OC(C)C)C[C@]21C | > 1000
23 | COC(=O)[C@@H]1C[C@H](OC(C)=O)C(=O)[C@H]2[C@@]1(C)CC[C@H]1C(=O)O[C@H](COC(C)=O)C[C@]21C | > 1000
24 | COC(=O)[C@@H]1C[C@H](OC(C)=O)C(=O)[C@H]2[C@@]1(C)CC[C@H]1C(=O)O[C@H](c3ccoc3Br)C[C@]21C | > 1000

Each compound was assayed against Delta-type opioid receptor (Mus musculus, UniProt P32300) (assay: Binding affinity to mouse DOPR expressed in CHO cells).
Assay type: cell-based
Method in brief: as §1

Sequence of Delta-type opioid receptor (P32300 whole entry): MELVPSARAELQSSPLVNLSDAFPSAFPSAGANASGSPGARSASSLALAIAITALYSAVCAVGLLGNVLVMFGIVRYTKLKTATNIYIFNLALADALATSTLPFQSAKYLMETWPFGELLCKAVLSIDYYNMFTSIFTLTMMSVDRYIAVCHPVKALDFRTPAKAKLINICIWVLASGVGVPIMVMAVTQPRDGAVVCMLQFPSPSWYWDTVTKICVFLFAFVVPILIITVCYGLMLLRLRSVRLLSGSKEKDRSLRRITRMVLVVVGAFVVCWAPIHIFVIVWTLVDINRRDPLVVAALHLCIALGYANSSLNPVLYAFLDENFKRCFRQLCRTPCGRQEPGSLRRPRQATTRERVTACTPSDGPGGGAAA

Row | SMILES | Ki [nM]
25 | COC(=O)[C@@H]1C[C@H](OC(C)=O)C(=O)[C@H]2[C@@]1(C)CC[C@H]1C(=O)O[C@H](C(=O)O)C[C@]21C | > 1000
26 | COC(=O)[C@@H]1C[C@]2(C)[C@H]3C(=O)[C@@H](OC(C)=O)C[C@@H](C(=O)OC)[C@]3(C)CC[C@H]2C(=O)O1 | > 1000
27 | COC(=O)[C@@H]1C[C@H](OC(C)=O)C(=O)[C@H]2[C@@]1(C)CC[C@H]1C(=O)O[C@H](C(=O)c3cccs3)C[C@]21C | > 1000
28 | CCOC[C@@H]1C[C@]2(C)[C@H]3C(=O)[C@@H](OC(C)=O)C[C@@H](C(=O)OC)[C@]3(C)CC[C@H]2C(=O)O1 | > 1000
29 | COC[C@@H]1C[C@]2(C)[C@H]3C(=O)[C@@H](OC(C)=O)C[C@@H](C(=O)OC)[C@]3(C)CC[C@H]2C(=O)O1 | > 1000
30 | COC(=O)[C@@H]1C[C@H](OC(C)=O)C(=O)[C@H]2[C@@]1(C)CC[C@H]1C(=O)O[C@H](C(=O)c3cnccn3)C[C@]21C | > 1000
31 | COC(=O)[C@@H]1C[C@H](OC(C)=O)C(=O)[C@H]2[C@@]1(C)CC[C@H]1C(=O)O[C@H]([C@H](O)c3ccco3)C[C@]21C | > 1000
32 | CCOC(=O)[C@@H]1C[C@]2(C)[C@H]3C(=O)[C@@H](OC(C)=O)C[C@@H](C(=O)OC)[C@]3(C)CC[C@H]2C(=O)O1 | > 1000
33 | C=Cc1occc1[C@@H]1C[C@]2(C)[C@H]3C(=O)[C@@H](OC(C)=O)C[C@@H](C(=O)OC)[C@]3(C)CC[C@H]2C(=O)O1 | > 1000
34 | COC(=O)[C@@H]1C[C@H](OC(C)=O)C(=O)[C@H]2[C@@]1(C)CC[C@H]1C(=O)O[C@H](C(=O)OC(C)C)C[C@]21C | > 1000
35 | COC(=O)[C@@H]1C[C@H](OC(C)=O)C(=O)[C@H]2[C@@]1(C)CC[C@H]1C(=O)O[C@H](COC(C)=O)C[C@]21C | > 1000
36 | COC(=O)[C@@H]1C[C@H](OC(C)=O)C(=O)[C@H]2[C@@]1(C)CC[C@H]1C(=O)O[C@H](c3ccoc3Br)C[C@]21C | > 1000
